{"source": "paper PMC11403393", "about": "(RSC Advances, 2024)", "molecular_target": "α-glucosidase (Saccharomyces cerevisiae, UniProt P53341)", "sequence (P53341 whole entry)": "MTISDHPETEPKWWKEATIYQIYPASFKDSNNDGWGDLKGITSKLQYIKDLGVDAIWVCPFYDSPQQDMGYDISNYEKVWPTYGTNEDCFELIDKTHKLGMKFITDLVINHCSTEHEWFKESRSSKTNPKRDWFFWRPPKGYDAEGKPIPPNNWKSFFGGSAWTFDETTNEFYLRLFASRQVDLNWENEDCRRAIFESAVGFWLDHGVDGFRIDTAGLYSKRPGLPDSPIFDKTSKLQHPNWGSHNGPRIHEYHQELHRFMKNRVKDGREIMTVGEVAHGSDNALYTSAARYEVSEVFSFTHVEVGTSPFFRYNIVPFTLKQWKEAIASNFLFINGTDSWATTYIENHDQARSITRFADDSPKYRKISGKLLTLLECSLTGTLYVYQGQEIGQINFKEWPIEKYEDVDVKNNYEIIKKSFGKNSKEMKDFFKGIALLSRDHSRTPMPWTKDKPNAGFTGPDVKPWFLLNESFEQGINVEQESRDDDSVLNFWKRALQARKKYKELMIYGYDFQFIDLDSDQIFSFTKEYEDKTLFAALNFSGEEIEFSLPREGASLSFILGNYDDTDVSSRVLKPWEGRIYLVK", "assay": "Kinetic study of α-glucosidase inhibition", "assay_type": "biochemical", "method_in_brief": "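Yeast α-glucosidase (0.02 U per well) in 50 mM sodium phosphate, pH 7.0, preincubated with test compound (1.50, 4.00, 8.00 μM, or none) at 37 °C for 15 min. p-Nitrophenyl α-D-glucopyranoside added at 0.1, 0.2, 0.4 or 0.8 mM. A400 followed continuously for 30 min, in triplicate. Analysed by Lineweaver–Burk plot, replot of its slopes against inhibitor concentration, and Dixon plot.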", "data": [{"smiles": "O=C(Nc1cccc(Cl)c1)Nc1ccccc1N=Cc1cc(Cl)ccc1O", "note": "[Compound 5h, 1-(2-{[(5-Chloro-2-hydroxybenzylidene)amino]}phenyl)-3-(3-chlorophenyl)urea]", "values": [{"measurement": "Effect on Km of the enzyme", "result": "increases Km"}, {"measurement": "Effect on Vmax of the enzyme", "result": "remains constant"}, {"measurement": "Mode (type) of inhibition", "result": "competitive mode of inhibition"}]}]}
